# Results of several laboratories.
# Lines come from different studies, so protocols differ.
# Target: Angiopoietin-1 receptor (TEK, Homo sapiens, UniProt Q02763)
SMILES,observed,method,concentration,remaining binding [%]
O=C1CCc2cc(Nc3cc(OC4CCOCC4)c([N+](=O)[O-])cc3Cl)ccc2N1,cell-free assay,competition with immobilised ligand,1 µM,76
O=C(c1ccc(Nc2ncc(Cl)c(-c3cc4ccccc4s3)n2)cc1)N1CCC(N2CCCC2)CC1,binding,competition with immobilised ligand,1 µM,19
COc1ncc2cc3ccccc3nc2c1C#N,cell-free assay,competition with immobilised ligand,5 µM,88
CCCOc1ccc([C@@H]2[C@@H](C(=O)O)[C@H](c3ccc4c(c3)OCO4)CN2CC(=O)Nc2c(CC)cccc2CC)cc1,cell-free assay,competition with immobilised ligand,1 µM,86
Nc1ncc2c(n1)-c1c([nH]c3ccc(C#CC4CC4)cc13)CCCC2,binding,competition with immobilised ligand,1 µM,100
CC(=O)C1=C(C)N(c2cccc(C(F)(F)F)c2)C(=O)N[C@@H]1c1ccc(C#N)nc1,cell-free assay,competition with immobilised ligand,1 µM,100
F[C@@H]1CCN(c2nccc(-c3cnn4ncccc34)n2)C1,binding,,1 µM,100
Cc1nc(N2CC[C@@H](O)C2)ncc1-c1cc(C(F)(F)F)cc2[nH]ncc12,cell-free assay,competition with immobilised ligand,1 µM,100
CNC(=O)[C@@H]1CC[C@@H](n2c(-c3ccc4cnccc4c3)nc3ccc(C(=O)NCc4cccc(C(N)=O)c4)cc32)C1,binding,competition with immobilised ligand,1 µM,100
CC(C)(C)c1ccc(-c2nc(CBr)nn2-c2cccc(O)c2)cc1,cell-free assay,competition with immobilised ligand,10 µM,99
O=C(c1ccc(Nc2ncc(Cl)c(-c3ccc(Cl)s3)n2)cc1)N1CCC(N2CCCC2)CC1,binding,competition with immobilised ligand,1 µM,23
COc1cnc(Nc2cccc(S(N)(=O)=O)c2)nc1N1CCN(c2ccccc2)CC1,binding,competition with immobilised ligand,1 µM,100
COc1ccnn2ncc(-c3ccnc(N(C)C)n3)c12,binding,,1 µM,100
C[C@@H]1CN(c2ccc3ncc(-c4ccc5[nH]nc(C6CC6)c5c4)n3n2)C[C@H](C)O1,binding,competition with immobilised ligand,0.5 µM,100
CS(=O)(=O)N1CCCC(NC(=O)[C@H](CCC2CCCCC2)NC(=O)c2ccc(CNc3ncnc4c3nnn4-c3ccccc3)cc2)C1 (stereo partly shown),cell-free assay,competition with immobilised ligand,0.1 µM,73
N[C@@H]1CCN(c2nccc(-c3cnn4ncccc34)n2)C1,binding,,1 µM,98
CCS(=O)(=O)c1cc2cc(C[C@@](O)(CC(C)(C)c3ccc(F)cc3C(N)=O)C(F)(F)F)[nH]c2cn1,cell-free assay,competition with immobilised ligand,1 µM,94
CN(c1nccc(-c2cnn3ncccc23)n1)C1CC1,binding,,1 µM,100
CCN1CCN(Cc2ccc(C(=O)Nc3ccc(C)c(Oc4ccc5c(c4)CC(=O)N5)c3)cc2C(F)(F)F)CC1,binding,competition with immobilised ligand,1 µM,100
C[C@@H]1CN(c2cc(-c3n[nH]c4ccc(OC5(C)CC5)cc34)ncn2)C[C@H](C)O1,cell-free assay,competition with immobilised ligand,0.1 µM,100
C[C@@H]1CCN(c2nccc(-c3cnn4ncccc34)n2)C1,binding,,1 µM,77
O=C(NCCCN1CCOCC1)c1ccc(Nc2nccc(-c3cc4ccccc4s3)n2)cc1,binding,competition with immobilised ligand,1 µM,58
O=C(NCC1CCOCC1)c1n[nH]cc1NC(=O)c1c(F)cccc1F,binding,competition with immobilised ligand,1 µM,100
CN(CCCC(F)(F)F)c1nccc(-c2cnn3ncccc23)n1,binding,,1 µM,100
O=C(NCCCC1CCCCC1)c1ccc(CNC(=O)c2cnn(-c3ccccc3)c2C(F)(F)F)cc1,cell-free assay,competition with immobilised ligand,0.1 µM,100
